Test results reported in ChEMBL document CHEMBL1136016, “Synthesis, biological activity, and molecular modeling investigation of new pyrazolo[4,3-e]-1,2,4-triazolo[1,5-c]pyrimidine derivatives as human A(3) adenosine receptor antagonists” (J Med Chem, 2002).

Experiments:
[1] = target: Adenosine receptors; A1 & A3 (Homo sapiens) (UniProt P30542+P0DMS8); experiment: Selectivity ratio (hA1/hA3); format: protein assay
[2] = target: T1, Adenosine receptor A3 (Homo sapiens, UniProt P0DMS8); experiment: Displacement of [3H]MRE3008-F20 from human Adenosine A3 receptor expressed in HEK cells; range 0.71-0.91; format: cell-based, HEK293
T1 sequence (P0DMS8 whole entry): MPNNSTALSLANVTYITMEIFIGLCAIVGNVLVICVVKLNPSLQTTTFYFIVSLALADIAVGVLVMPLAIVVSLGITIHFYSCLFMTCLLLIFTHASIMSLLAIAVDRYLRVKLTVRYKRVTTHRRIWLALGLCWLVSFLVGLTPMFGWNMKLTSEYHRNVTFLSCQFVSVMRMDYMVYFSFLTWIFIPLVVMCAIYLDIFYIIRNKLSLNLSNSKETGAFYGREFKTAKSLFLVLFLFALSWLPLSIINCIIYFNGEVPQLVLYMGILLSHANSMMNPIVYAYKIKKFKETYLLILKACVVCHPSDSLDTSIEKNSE

[3] = target: T2, Adenosine receptor A1 (Homo sapiens, UniProt P30542); experiment: Displacement of [3H]DPCPX from human Adenosine A1 receptor expressed in CHO cells; range 406-616; format: cell-based
T2 sequence (P30542 whole entry): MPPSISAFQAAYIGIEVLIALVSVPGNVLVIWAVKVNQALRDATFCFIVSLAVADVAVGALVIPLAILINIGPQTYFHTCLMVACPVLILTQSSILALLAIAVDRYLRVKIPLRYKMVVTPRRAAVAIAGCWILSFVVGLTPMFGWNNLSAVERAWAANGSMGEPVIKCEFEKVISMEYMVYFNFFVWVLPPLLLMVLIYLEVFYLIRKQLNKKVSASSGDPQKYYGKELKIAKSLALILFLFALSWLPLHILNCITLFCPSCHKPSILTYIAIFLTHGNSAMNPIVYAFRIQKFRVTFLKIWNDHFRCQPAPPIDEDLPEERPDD

[4] = target: T1, Adenosine receptor A3; experiment: Inhibition of IB-MECA agonist-mediated cAMP production in CHO cell membranes expressing human Adenosine A3 receptor; range 5.5-10.9; format: functional, cell-based
Method in brief: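 Human A3-CHO membranes (in 50 mM Tris HCl, 10 mM MgCl2, 1 mM EDTA, pH 7.4) were preincubated for 10 min at 37 °C with 5 µM GTP, 0.5 mM Ro 20-1724 and 2.0 IU/mL adenosine deaminase. IB-MECA (100 nM) or antagonist was then added with 1 mM ATP and forskolin for 10 min. The reaction was stopped by 2 min boiling. cAMP was measured by [3H]cAMP competitive protein binding using beef adrenal binding protein, 150 min at 4 °C.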

[5] = target: T3, Adenosine receptor A2a (Homo sapiens, UniProt P29274); experiment: Displacement of [3H]SCH-58261 from human Adenosine A2A receptor expressed in HEK293 cells; range 140-186; format: cell-based
[6] = target: Adenosine receptors; A2b & A3 (Homo sapiens) (UniProt P29275+P0DMS8); experiment: Selectivity ratio (h2B/hA3); format: protein assay
[7] = target: T4, Adenosine receptor A2b (Homo sapiens, UniProt P29275); experiment: Displacement of [3H]DPCPX from human Adenosine A2B receptor expressed in HEK293 cells; range 213-296; format: cell-based
T4 sequence (P29275 whole entry): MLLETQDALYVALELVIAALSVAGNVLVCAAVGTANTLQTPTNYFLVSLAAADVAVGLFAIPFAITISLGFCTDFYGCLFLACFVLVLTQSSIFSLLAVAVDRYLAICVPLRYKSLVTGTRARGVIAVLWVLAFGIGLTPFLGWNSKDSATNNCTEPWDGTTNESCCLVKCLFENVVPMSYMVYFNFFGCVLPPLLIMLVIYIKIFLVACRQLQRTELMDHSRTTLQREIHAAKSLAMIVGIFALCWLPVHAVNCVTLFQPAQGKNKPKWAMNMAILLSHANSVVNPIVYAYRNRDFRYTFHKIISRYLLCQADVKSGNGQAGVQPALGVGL
Method in brief: (§1)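 Competition binding on membranes of HEK-293 cells carrying recombinant human A2B receptor. Incubation 60 min at 25 °C in 50 mM Tris HCl pH 7.4 with 10 mM MgCl2, 1 mM EDTA, 0.1 mM benzamidine and 2 IU/mL adenosine deaminase. Radioligand 40 nM [3H]DPCPX, at least six to eight test concentrations. NECA defined nonspecific binding. Bound ligand separated on glass-fibre filters and counted; n = 3-6.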

[8] = target: T3, Adenosine receptor A2a; experiment: Displacement of [3H]SCH-58261 from human Adenosine A2A receptor expressed in HEK293 cells; range 71-111; format: cell-based
[9] = target: T4, Adenosine receptor A2b; experiment: Displacement of [3H]DPCPX from human Adenosine A2B receptor expressed in HEK293 cells; range 116-134; format: cell-based
Method in brief: (§2)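 Membranes from HEK-293 cells with human recombinant A2B receptor. Incubation 60 min at 25 °C in 50 mM Tris HCl, 10 mM MgCl2, 1 mM EDTA, 0.1 mM benzamidine, pH 7.4, with 2 IU/mL adenosine deaminase and 40 nM [3H]DPCPX. At least six to eight test concentrations. Nonspecific binding defined with NECA. n = 3-6.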

[10] = target: T2, Adenosine receptor A1; experiment: Displacement of [3H]DPCPX from human Adenosine A1 receptor expressed in CHO cells; range 156-258; format: cell-based
[11] = target: T1, Adenosine receptor A3; experiment: biochemical
[12] = target: T2, Adenosine receptor A1; experiment: Displacement of [3H]DPCPX from human Adenosine A1 receptor expressed in CHO cells; range 346-586; format: cell-based
Method in brief: (§3)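 Human recombinant A1 receptor in CHO cell membranes, resuspended in 50 mM Tris HCl pH 7.4. Displacement run 120 min at 25 °C with 1 nM [3H]DPCPX, 50 µg protein per assay, and at least six to eight test concentrations. Nonspecific binding defined with CHA. Bound and free separated on glass-fiber filters; filter radioactivity counted. n = 3-6.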

[13] = target: T4, Adenosine receptor A2b; experiment: Displacement of [3H]DPCPX from human Adenosine A2B receptor expressed in HEK293 cells; range 178-310; format: cell-based
Method in brief: (§4)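 HEK-293 membranes expressing the human receptor were incubated 60 min at 25 °C. Six to eight test concentrations were used. Nonspecific binding was set with NECA. n = 3-6.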

[14] = target: T3, Adenosine receptor A2a; experiment: Displacement of [3H]SCH-58261 from human Adenosine A2A receptor expressed in HEK293 cells; range 51-55; format: cell-based
[15] = target: T1, Adenosine receptor A3; experiment: biochemical; remark: listed apart in the source
[16] = target: T2, Adenosine receptor A1; experiment: Displacement of [3H]DPCPX from human Adenosine A1 receptor expressed in CHO cells; range 330-478; format: cell-based; method in brief: as §3
[17] = target: T4, Adenosine receptor A2b; experiment: Displacement of [3H]DPCPX from human Adenosine A2B receptor expressed in HEK293 cells; range 115-161; format: cell-based; method in brief: as §4
[18] = target: T3, Adenosine receptor A2a; experiment: Displacement of [3H]SCH-58261 from human Adenosine A2A receptor expressed in HEK293 cells; range 24-48; format: cell-based
[19] = target: T1, Adenosine receptor A3; experiment: biochemical; remark: listed apart in the source
[20] = target: T4, Adenosine receptor A2b; experiment: Displacement of [3H]DPCPX from human Adenosine A2B receptor expressed in HEK293 cells; range 49-77; format: cell-based; method in brief: as §1
[21] = target: T2, Adenosine receptor A1; experiment: Displacement of [3H]DPCPX from human Adenosine A1 receptor expressed in CHO cells; range 245-370; format: cell-based
[22] = target: T3, Adenosine receptor A2a; experiment: Displacement of [3H]SCH-58261 from human Adenosine A2A receptor expressed in HEK293 cells; range 103-142; format: cell-based
[23] = target: T1, Adenosine receptor A3; experiment: Displacement of [3H]MRE3008-F20 from human Adenosine A3 receptor expressed in HEK cells; range 0.61-0.83; format: cell-based, HEK293
[24] = target: T4, Adenosine receptor A2b; experiment: Displacement of [3H]DPCPX from human Adenosine A2B receptor expressed in HEK293 cells; range 211-287; format: cell-based; method in brief: as §2
[25] = target: T1, Adenosine receptor A3; experiment: Displacement of [3H]MRE3008-F20 binding at human Adenosine A3 receptor expressed in HEK cells; range 0.77-0.97; format: cell-based, HEK293
[26] = target: T2, Adenosine receptor A1; experiment: Displacement of [3H]DPCPX from human Adenosine A1 receptor expressed in CHO cells; range 509-712; format: cell-based; method in brief: as §3
[27] = target: T3, Adenosine receptor A2a; experiment: Displacement of [3H]SCH-58261 from human Adenosine A2A receptor expressed in HEK293 cells; range 48-78; format: cell-based

T3 sequence (P29274 whole entry): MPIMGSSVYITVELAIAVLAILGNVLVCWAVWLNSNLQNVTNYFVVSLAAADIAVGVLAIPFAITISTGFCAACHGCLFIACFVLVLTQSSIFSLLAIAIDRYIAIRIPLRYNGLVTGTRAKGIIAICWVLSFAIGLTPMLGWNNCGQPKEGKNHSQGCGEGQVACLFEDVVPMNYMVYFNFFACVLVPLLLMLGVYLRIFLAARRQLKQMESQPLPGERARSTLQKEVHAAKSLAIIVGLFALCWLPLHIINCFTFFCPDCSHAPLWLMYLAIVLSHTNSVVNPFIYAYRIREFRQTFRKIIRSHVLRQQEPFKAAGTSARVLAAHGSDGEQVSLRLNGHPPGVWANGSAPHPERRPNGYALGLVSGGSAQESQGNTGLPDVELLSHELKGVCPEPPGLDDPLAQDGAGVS

COc1cccc(NC(=O)Nc2nc3nn(C)cc3c3nc(-c4ccco4)nn23)c1
Ratio [1]: 625
Ki [2]: 0.8 nM
Ki [3]: 500 nM
IC50 [4]: 7.8 nM
Ki [5]: 160 nM
Ratio [6]: 313
Ki [7]: 251 nM

CCCCn1cc2c(nc(NC(=O)Nc3ccccc3OC)n3nc(-c4ccco4)nc23)n1
Ratio [1]: 351
Ki [8]: 91 nM
Ki [9]: 125 nM
Ki [10]: 200 nM
Ki [11]: 0.57 nM
Ratio [6]: 219

CCn1cc2c(nc(NC(=O)Nc3ccc(C(F)(F)F)cc3)n3nc(-c4ccco4)nc23)n1
Ki [12]: 450 nM
Ratio [1]: 464
Ki [13]: 235 nM
Ki [14]: 53 nM
Ki [15]: 0.97 nM
Ratio [6]: 242

CCCn1cc2c(nc(NC(=O)Nc3ccc(C(F)(F)F)cc3)n3nc(-c4ccco4)nc23)n1
Ratio [1]: 784
Ki [16]: 400 nM
Ki [17]: 136 nM
Ki [18]: 34 nM
Ki [19]: 0.51 nM
Ratio [6]: 267

CCCn1cc2c(nc(NC(=O)Nc3ccccc3Cl)n3nc(-c4ccco4)nc23)n1
Ratio [1]: 423
Ki [20]: 61 nM
Ki [21]: 300 nM
Ki [22]: 121 nM
Ki [23]: 0.71 nM
Ratio [6]: 86

CCn1cc2c(nc(NC(=O)Nc3ccc(F)cc3)n3nc(-c4ccco4)nc23)n1
Ratio [1]: 700
Ki [24]: 246 nM
Ki [25]: 0.86 nM
Ki [26]: 602 nM
Ratio [6]: 286
Ki [27]: 60 nM
